Screens from PubChem.
XBP1 UPR activ – activators of adaptive arm of unfolded protein response (XBP1) | CHO-XBP1 luciferase reporter, IRE1-XBP1 UPR activation, luminescence; percent of tunicamycin response, DMSO as zero | AID 463104 | activation, % at 20 µM | 330,000 tested, 0.33% active;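 active = versus positive control, 20 µM dose yields 30% or more activation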
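Material: IRE1-XBP1 luciferase reporter CHO line / Quantity: one thousand reporter cells per well / Buffer or medium: F12 with 10% serum / Compound: 20 µM single concentration, DMSO 1% / Times: 6 h treatment, 37 °C / Detection: Steady-Glo luciferase glow luminescence, 10 min after reagent addition / Benchmarks: tunicamycin high, DMSO low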
Jurkat NFkB inh – lowers PMA/ionomycin-induced NF-kB signal in Jurkat cells; PMA/ionomycin-induced NF-kB luciferase reporter, luminescence; inhibition, % at 4 µM; 330,000 tested, 0.53% active; in the data active = inhibition above about 50%
CHOP UPR activ – activators of apoptotic arm of unfolded protein response (CHOP) | CHO-CHOP luciferase reporter, UPR activation, luminescence; percent of tunicamycin response over DMSO baseline | activation, % at 10 µM | 330,000 tested, 0.34% active;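 active = at 10 µM dose, activation of 40% or more, normalized to positive control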
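System: CHO CHOP reporter cells. Amount: 500 cells per well. Buffer or medium: F12 medium, 10% FBS. Compound dosing: one dose, 10 µM in 0.5% DMSO. Incubation: 6 h compound exposure at 37 °C after overnight seeding. Technique: Steady-Glo luciferase luminescence. Benchmarks: tunicamycin and DMSO controls.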
697 NFkB inh – lowers PMA/ionomycin-induced NF-kB signal in 697 B cells | 330,000 tested, 0.33% active | 697 B-cell NF-kB luciferase reporter, 16 h | inhibition, % at 4 µM; in the data active = inhibition above about 35%
CHOP inh – blocks CHOP induction under ER stress; inhibition, % at 10 µM; 220,000 tested, 3.8% active; AID 2732; CHO-K1 CHOP-promoter luciferase, tunicamycin-induced, 15-18 h;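 active = compounds that reduced the stress-induced luciferase reporter signal by more than about 70% of percent inhibition, limit read from the data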
Jurkat NFkB conf – lowers PMA/ionomycin-induced NF-kB signal in Jurkat cells; shares compounds with Jurkat NFkB inh; Jurkat NF-kB luciferase, 16 h; inhibition, % at 4 µM; 2,700 tested, 27% active; AID 435020;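 active = inhibition reaching about 45% at 4 µM in either replicate, limit read from the data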
Numbers stand for hits; 0 = inactive; - = not tested or not shown. Many of the other results were omitted from the sample, so hits are more common in it than they were.

SMILES | XBP1 UPR activ | Jurkat NFkB inh | CHOP UPR activ | 697 NFkB inh | CHOP inh | Jurkat NFkB conf
Cc1ccc(N2CC(C(=O)Nc3c4c(nn3C(C)(C)C)CS(=O)(=O)C4)CC2=O)cc1 (centres undefined) | 0 | 0 | 0 | 0 | - | -
O=C(CSc1nnc(-c2csc3c2CCCC3)o1)Nc1ccccc1 | 0 | 0 | 0 | 0 | 0 | 0
CCOC(=O)c1c(NC(=O)CSc2c[nH]c3ccccc23)sc2c1CCC2 | 0 | 55 | 0 | 0 | 0 | 0
N#Cc1ccc(-c2cccs2)nc1SCc1cccnc1 | 0 | 66 | 0 | 0 | 0 | 0
Cn1c(C(=O)NCC2CCCO2)cc2oc3ccccc3c21 (centres undefined) | 0 | 0 | 0 | 0 | 0 | -
Cc1ccc(O)c(NC(=O)C2CC(c3cccc(Br)c3)=NO2)c1 (centres undefined) | 0 | 63 | 0 | 0 | - | 0
CCc1ccc(/C=N/NC(=O)c2cc(C3CC3)nc3ccc(Br)cc23)s1 | 0 | 56 | 0 | 0 | 0 | 0
COc1cccc(/C=N/Nc2ccc(C(=O)O)cc2)c1O | 0 | 88 | 0 | 0 | 101 | 57
O=C(c1ccccc1)c1c[nH]c(C(=O)C(Cl)(Cl)Cl)c1 | 0 | 0 | 0 | 0 | 0 | -
CCOc1ccc(S(=O)(=O)NCc2ccccn2)cc1NC(=O)c1ccccc1 | 0 | 53 | 0 | 0 | - | 46
COc1cccc(CN2C[C@]34C=C[C@@H](C[C@@H]3S2(=O)=O)O4)c1 | 0 | 0 | 0 | 0 | 0 | -
CC(C)(C)C(=O)Nc1cc2c3c(c1)CCC(=O)N3CCC2 | 0 | 0 | 0 | 0 | - | -
Nc1ccc(-c2nc3cc(N)ccc3s2)cc1 | 0 | 0 | 0 | 0 | 0 | 0
COc1ccc(S(=O)(=O)Nc2ccccc2OC)cc1NC(=O)c1cc2ccccc2oc1=O | 0 | 0 | 0 | 0 | 0 | -
CCOc1ccc(NC(=O)CCNS(=O)(=O)c2ccc3c(c2)oc(=O)n3C)cc1 | 0 | 0 | 0 | 0 | - | -
COc1cccc(N2CCN(C(=O)c3ccc(CS(=O)c4ccc(C)cc4)o3)CC2)c1 (centres undefined) | 0 | 53 | 0 | 0 | - | 0
O=C(NCc1cccnc1)c1ccc(COc2ccccc2Br)o1 | 0 | 72 | 0 | 0 | 0 | 0
COc1ccc(Cl)cc1C(=O)NNC1CC(=O)N(Cc2ccc(Cl)cc2)C1=O (centres undefined) | 0 | 0 | 0 | 0 | 0 | -
O=C(O)CCCNc1ccc([N+](=O)[O-])c(NCCCC(=O)O)n1 | 0 | 0 | 0 | 0 | 0 | -
COc1ccc(-c2csc(-c3ccccc3)n2)c(OC)c1 | 0 | 0 | 0 | 0 | 0 | -
CC[n+]1c(/C=C/N(C)c2ccccc2)oc2ccccc21 | 0 | 60 | 0 | 0 | 0 | 54
COc1cc(/C=C2\SC(=S)N(CCC(=O)N3CCCCC3)C2=O)cc(OC)c1OC | 0 | 0 | 0 | 0 | - | -
c1ccc(-c2noc(-c3ccccc3-c3ccccc3)n2)cc1 | 0 | 0 | 0 | 0 | 0 | -
CC1CCCN(c2ncnc3c2cnn3-c2ccc(Cl)cc2)C1 (centres undefined) | 0 | 60 | 0 | 0 | 76 | 87
O=C(Nc1ccc(Cl)cc1)C1CCN(C(=O)c2cccs2)CC1 | 0 | 0 | 0 | 0 | - | -
SMILES | XBP1 UPR activ | Jurkat NFkB inh | CHOP UPR activ | 697 NFkB inh | CHOP inh | Jurkat NFkB conf
Cc1csc(NC(=O)c2ccc(OCC3CCCO3)cc2)n1 (centres undefined) | 0 | 0 | 0 | 0 | 0 | -
O=C1CN(C(=O)c2cccc(Br)c2)c2ccccc2N1 | 0 | 52 | 0 | 0 | - | 0
Cc1ccc(CN2CCC(c3cc(-c4cccs4)n[nH]3)CC2)cc1 | 0 | 0 | 0 | 0 | 0 | -
CCCCCCCOc1ccc(OC(=O)c2cccnc2)cc1 | 0 | 85 | 0 | 0 | 0 | 53
O=C(CC1CCCC1)NNC(=O)c1ccc(Br)cc1 | 0 | 0 | 0 | 0 | - | -
O=C(O)[C@@H]1CC(O)CN1C(=O)CCc1c[nH]c2ccccc12 (some centres undefined) | 0 | 0 | 0 | 0 | - | -
CCCc1ccc(OCc2ccc(C(=O)O)o2)c(OC)c1 | 0 | 0 | 0 | 0 | 0 | -
COc1ccc(/C=C(\NC(=O)c2ccccc2)C(=O)NCc2ccco2)cc1OC | 0 | 0 | 0 | 0 | - | -
C/C(CC1CC(C)(C)OC1=O)=N\NC(N)=S (centres undefined) | 0 | 0 | 0 | 0 | 0 | -
COc1ccc(/C=C2\SC(=S)N(CCCCCC(=O)Nc3cc(C)on3)C2=O)cc1OC | 0 | 0 | 0 | 0 | - | -
O=C(Nc1ccccc1-c1nc2ccccc2s1)C1=COCCO1 | 0 | 0 | 0 | 0 | 0 | -
CC(Oc1ccc(Cl)cc1)C(=O)Nc1ccccc1C(=O)N1CCOCC1 (centres undefined) | 0 | 0 | 0 | 0 | - | -
COc1ccc(S(=O)(=O)N2c3cc(C)ccc3OCC2C(C)(C)C)cc1 (centres undefined) | 0 | 51 | 0 | 0 | 0 | 0
CCOc1ccc(-n2nc3cc(C)c(N)cc3n2)cc1 | 0 | 0 | 0 | 0 | - | 0
COc1cccc(-c2noc(-c3ccc4c(c3)OCO4)n2)c1 | 0 | 0 | 0 | 0 | 0 | 0
CC(=O)Nc1ccc(S(=O)(=O)Nc2nnc(Cc3ccc(Cl)cc3)s2)cc1 | 0 | 0 | 0 | 0 | - | -
COc1ccc(S(=O)(=O)N(CC(=O)NCC2CCCO2)C2CCCCC2)cc1OC (centres undefined) | 0 | 0 | 0 | 0 | - | -
Cc1ccc(/C=N/NC(=O)C2COc3ccccc3O2)s1 (centres undefined) | 0 | 59 | 0 | 0 | - | 48
O=C(Nc1ccccn1)c1sc2cccc(F)c2c1Cl | 0 | 0 | 0 | 0 | 78 | 0
CC(=O)c1ccc(N2CCN(S(=O)(=O)c3ccc4c5c3CC(=O)N5CC(C)S4)CC2)cc1 (centres undefined) | 0 | 0 | 0 | 0 | - | -
CCOC(=O)C1CCN(S(=O)(=O)c2c(Cl)ccc3nonc23)CC1 | 0 | 72 | 0 | 0 | - | 0
COc1cc(C2C(C#N)=C(N)Oc3cc(O)ccc32)cc(OC)c1OC (centres undefined) | 0 | 53 | 0 | 0 | - | 0
CC(OC(=O)c1ccc2c(c1)OCCO2)C(=O)c1ccccc1 (centres undefined) | 0 | 0 | 0 | 0 | - | 0
CN(Cc1ccccc1)S(=O)(=O)c1ccc(NC(=S)NC(=O)C2CCCC2)cc1 | 0 | 63 | 0 | 0 | 0 | 0
Cc1cc(C)cc(C(=O)Nc2ccc(N3CCCC3)cc2)c1 | 0 | 0 | 0 | 0 | 0 | 0
SMILES | XBP1 UPR activ | Jurkat NFkB inh | CHOP UPR activ | 697 NFkB inh | CHOP inh | Jurkat NFkB conf
Cc1cc(Cl)c2oc(C(=O)N3CCN(c4ccncc4)CC3)c(C)c2c1 | 0 | 61 | 0 | 0 | - | 0
CCCC[C@@H]1C=C(C(=O)O)[C@H](c2ccc(Cl)cc2)N1S(=O)(=O)c1ccc(C)cc1 | 0 | 0 | 0 | 0 | - | -
CCCn1c(NC(=O)c2ccc(F)cc2)nc2ccccc21 | 0 | 0 | 0 | 0 | 0 | -
O=C(Cn1nnc(-c2ccccc2)n1)N/N=C/c1ccco1 | 0 | 0 | 0 | 0 | 0 | -
Cc1cccc2c(C(=O)N3CCN(c4ccccc4)CC3)cc(-c3ccncc3)nc12 | 0 | 60 | 0 | 0 | - | 0
CC(C)c1ccc(N(CC(=O)NC2CCCC2)C(=O)CCC(=O)Nc2ccccn2)cc1 | 0 | 0 | 0 | 0 | - | -
